Measurements as given in ChEMBL document CHEMBL5724801, “EUbOPEN Chemogenomics Library - Multiplex” (2024).
“And” between values parts separate entries of the source, which are not always exact repeats. Equal values may be shown once.

Key:
[1] = test system: Fibroblast; assay: Multiplex assay against human fibroblast; assay type: toxicity, cell-based
How it was run: (§1)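 Live cells carried four stains from seeding: Hoechst33342, BioTracker Green Microtubule Cytoskeleton Dye, MitoTracker Red and Annexin V Alexa Fluor 680. They were imaged on a CQ1 microscope at 37°C and 5% CO2 after compound addition. Using CellPathfinder machine-learning gating, cells were split into Hoechst high-intensity objects or normal cells, normal cells into healthy, pyknosed or fragmented nuclei, and pyknosed cells into mitotic or apoptotic; tubulin, mitochondrial-mass and membrane-permeability phenotypes are per cents of healthy-nucleus cells.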

[2] = test system: HEK-293T; assay: Multiplex assay against HEK293T; assay type: toxicity, cell-based; conditions: human; how it was run: as §1
[3] = 12 h, 1 µM, compound concentration 1 uM
[4] = 12 h, 10 µM, compound concentration 10 uM
[5] = 24 h, 1 µM, compound concentration 1 uM
[6] = 24 h, 10 µM, compound concentration 10 uM
[7] = 48 h, 1 µM, compound concentration 1 uM
[8] = 48 h, 10 µM, compound concentration 10 uM

CN1CCN(c2ccc(Nc3c4ccccc4nc4ccccc34)cc2)CC1.Cl.Cl.O
Population Apoptotic (%) [1, 3]: 47% and 44% | Population Fragmented Nuclei (%) [1, 3]: 15% and 28% | Population Healthy Nuclei (%) [1, 3]: 69% and 56% | Population Hoechst High Intensity Objects (%) [1, 3]: 1% | Population Membrane Permeable-Phenotype (%) [1, 3]: 0% and 5% | Population Mitochondria Different-Phenotype (%) [1, 3]: 3% and 5% | Population Mitotic Cells (%) [1, 3]: 52% and 56% | Population Normal (%) [1, 3]: 98% | Population Pyknosed Nuclei (%) [1, 3]: 14% and 15% | Population Tubulin-Different-Phenotype (%) [1, 3]: 23% and 34% | Total Cell Count [1, 3]: 135 and 160 | Population Apoptotic (%) [1, 4]: 91% and 66% | Population Fragmented Nuclei (%) [1, 4]: 42% and 65% | Population Healthy Nuclei (%) [1, 4]: 49% and 29% | Population Hoechst High Intensity Objects (%) [1, 4]: 8% and 16% | Population Membrane Permeable-Phenotype (%) [1, 4]: 0% and 4% | Population Normal (%) [1, 4]: 91% and 83% | Population Pyknosed Nuclei (%) [1, 4]: 8% and 4% | Population Tubulin-Different-Phenotype (%) [1, 4]: 90% and 79% | Total Cell Count [1, 4]: 158 and 177 | Population Apoptotic (%) [1, 5]: 70% and 60% | Population Fragmented Nuclei (%) [1, 5]: 21% and 29% | Population Healthy Nuclei (%) [1, 5]: 65% and 57% | Population Hoechst High Intensity Objects (%) [1, 5]: 0% | Population Membrane Permeable-Phenotype (%) [1, 5]: 0% and 3% | Population Mitochondria Different-Phenotype (%) [1, 5]: 2% and 7% | Population Mitotic Cells (%) [1, 5]: 29% and 40% | Population Normal (%) [1, 5]: 99% and 100% | Population Pyknosed Nuclei (%) [1, 5]: 12% | Total Cell Count [1, 5]: 139 and 155 | Population Apoptotic (%) [1, 6]: 77% and 60% | Population Fragmented Nuclei (%) [1, 6]: 47% and 69% | Population Healthy Nuclei (%) [1, 6]: 39% and 27% | Population Hoechst High Intensity Objects (%) [1, 6]: 16% and 21% | Population Membrane Permeable-Phenotype (%) [1, 6]: 1% and 6% | Population Mitochondria Different-Phenotype (%) [1, 6]: 66% and 34% | Population Mitotic Cells (%) [1, 6]: 22% and 40% | Population Normal (%) [1, 6]: 83% and 78% | Population Pyknosed Nuclei (%) [1, 6]: 12% and 3% | Population Tubulin-Different-Phenotype (%) [1, 6]: 94% and 84% | Total Cell Count [1, 6]: 206 and 205 | Population Apoptotic (%) [1, 7]: 66% and 55% | Population Fragmented Nuclei (%) [1, 7]: 23% and 25% | Population Healthy Nuclei (%) [1, 7]: 70% and 68% | Population Hoechst High Intensity Objects (%) [1, 7]: 1% | Population Membrane Permeable-Phenotype (%) [1, 7]: 0% and 1% | Population Mitochondria Different-Phenotype (%) [1, 7]: 4% | Population Mitotic Cells (%) [1, 7]: 33% and 44% | Population Normal (%) [1, 7]: 98% | Population Pyknosed Nuclei (%) [1, 7]: 6% and 5% | Population Tubulin-Different-Phenotype (%) [1, 7]: 26% | Total Cell Count [1, 7]: 144 and 157 | Population Fragmented Nuclei (%) [1, 8]: 71% and 88% | Population Healthy Nuclei (%) [1, 8]: 15% and 11% | Population Hoechst High Intensity Objects (%) [1, 8]: 45% and 38% | Population Membrane Permeable-Phenotype (%) [1, 8]: 15% and 25% | Population Mitochondria Different-Phenotype (%) [1, 8]: 30% and 12% | Population Normal (%) [1, 8]: 54% and 61% | Population Pyknosed Nuclei (%) [1, 8]: 12% and 0% | Population Tubulin-Different-Phenotype (%) [1, 8]: 25% and 56% | Total Cell Count [1, 8]: 235 and 236 | Population Apoptotic (%) [2, 3]: 42% and 55% | Population Fragmented Nuclei (%) [2, 3]: 7% and 4% | Population Healthy Nuclei (%) [2, 3]: 81% and 90% | Population Hoechst High Intensity Objects (%) [2, 3]: 3% and 1% | Population Membrane Permeable-Phenotype (%) [2, 3]: 0% | Population Mitochondria Different-Phenotype (%) [2, 3]: 50% and 59% | Population Mitotic Cells (%) [2, 3]: 57% and 45% | Population Normal (%) [2, 3]: 96% and 98% | Population Pyknosed Nuclei (%) [2, 3]: 11% and 5% | Population Tubulin-Different-Phenotype (%) [2, 3]: 28% and 20% | Total Cell Count [2, 3]: 411 and 364 | Population Apoptotic (%) [2, 4]: 100% | Population Fragmented Nuclei (%) [2, 4]: 24% and 40% | Population Healthy Nuclei (%) [2, 4]: 74% and 58% | Population Hoechst High Intensity Objects (%) [2, 4]: 1% and 0% | Population Membrane Permeable-Phenotype (%) [2, 4]: 0% | Population Mitochondria Different-Phenotype (%) [2, 4]: 99% and 100% | Population Mitotic Cells (%) [2, 4]: 0% | Population Normal (%) [2, 4]: 98% and 99% | Population Pyknosed Nuclei (%) [2, 4]: 1% | Population Tubulin-Different-Phenotype (%) [2, 4]: 97% and 92% | Total Cell Count [2, 4]: 234 and 194 | Population Apoptotic (%) [2, 5]: 42% and 46% | Population Fragmented Nuclei (%) [2, 5]: 9% | Population Healthy Nuclei (%) [2, 5]: 84% and 86% | Population Hoechst High Intensity Objects (%) [2, 5]: 2% and 0% | Population Membrane Permeable-Phenotype (%) [2, 5]: 0% | Population Mitochondria Different-Phenotype (%) [2, 5]: 40% and 44% | Population Mitotic Cells (%) [2, 5]: 57% and 53% | Population Normal (%) [2, 5]: 97% and 99% | Population Pyknosed Nuclei (%) [2, 5]: 5% and 4% | Population Tubulin-Different-Phenotype (%) [2, 5]: 14% and 12% | Total Cell Count [2, 5]: 455 and 362 | Population Apoptotic (%) [2, 6]: 100%
